From paper PMC2225610 (The Journal of General Physiology, 1999)
Entries after “also recorded” stand apart in the source; their conditions may differ. Like-named read-outs stand apart in the source and are kept apart here.

What was measured:
[1] = target: T1, type 1 InsP3 receptor (cerebellar membranes) (Canis lupus familiaris, UniProt A0A8I3NKB2); experiment: InsP3 binding to cerebellar microsomes; parameters: species or system canine
Summary of the method: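 Canine cerebellar microsomes prepared with protease inhibitors. Membranes added, incubated 8 min at 0° or 22°C, then pelleted at 40,000 g for 10 min for scintillation counting. Nonspecific binding measured with 40–160 μM unlabeled InsP3. Two-site Scatchard fit; 3–5 repeats, separate preparations.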

intracellular Ca = details: 100 μM; ref Wakui et al., 1989; Petersen et al., 1991; cited from earlier work
[2] = target: T1, type 1 InsP3 receptor (cerebellar membranes); details: ref Kaftan et al., 1997; cited from earlier work
[3] = system: cerebellar Purkinje cells; details: flash photolysis; ref Khodakhah and Ogden, 1995; cited from earlier work
[4] = target: InsP3-gated Ca channel tetrameric complex; experiment: Mathematical model of the tetrameric InsP3-gated channel complex; details: read-out: Model dissociation constant, InsP3 low affinity site (J); 22°C
Summary of the method: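 Tetramer model: each subunit has a medium-affinity InsP3 site, a low-affinity InsP3 site and a Ca site, giving 125 states. Assumes mass-action binding, diffusion-limited on-rates and identical subunits, solved at equilibrium. Low-affinity occupancy defines the active state, with open/closed transitions. Unknown parameters found by quasi-Newton iterative fitting to single-channel open probability and Ca-dependent binding data at 22°C; open-time histograms add constraints.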

[5] = target: T2, type 1 InsP3-gated Ca channel (Canis lupus familiaris, UniProt A0A8I3NKB2); details: cited from earlier work
[6] = target: T2, type 1 InsP3-gated Ca channel; experiment: InsP3-gated channel activity in planar lipid bilayer; assay type: biochemical, canine
Summary of the method: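 Canine cerebellar microsomes fused into PE:PS (3:1) bilayers in decane. Cytosolic side: 500 μM Na-ATP, 500 μM EGTA, 110 mM Tris, 250 mM HEPES, pH 7.35, with CaCl2 to set free Ca, verified by BTC fluorescence. Luminal side: 53 mM Ba(OH)2 as carrier, 250 mM HEPES. InsP3 added to start activity. Held at 0 mV; filtered 1 kHz, digitized 5 kHz; open-time histograms compiled.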

T1 sequence (A0A8I3NKB2 1-2757): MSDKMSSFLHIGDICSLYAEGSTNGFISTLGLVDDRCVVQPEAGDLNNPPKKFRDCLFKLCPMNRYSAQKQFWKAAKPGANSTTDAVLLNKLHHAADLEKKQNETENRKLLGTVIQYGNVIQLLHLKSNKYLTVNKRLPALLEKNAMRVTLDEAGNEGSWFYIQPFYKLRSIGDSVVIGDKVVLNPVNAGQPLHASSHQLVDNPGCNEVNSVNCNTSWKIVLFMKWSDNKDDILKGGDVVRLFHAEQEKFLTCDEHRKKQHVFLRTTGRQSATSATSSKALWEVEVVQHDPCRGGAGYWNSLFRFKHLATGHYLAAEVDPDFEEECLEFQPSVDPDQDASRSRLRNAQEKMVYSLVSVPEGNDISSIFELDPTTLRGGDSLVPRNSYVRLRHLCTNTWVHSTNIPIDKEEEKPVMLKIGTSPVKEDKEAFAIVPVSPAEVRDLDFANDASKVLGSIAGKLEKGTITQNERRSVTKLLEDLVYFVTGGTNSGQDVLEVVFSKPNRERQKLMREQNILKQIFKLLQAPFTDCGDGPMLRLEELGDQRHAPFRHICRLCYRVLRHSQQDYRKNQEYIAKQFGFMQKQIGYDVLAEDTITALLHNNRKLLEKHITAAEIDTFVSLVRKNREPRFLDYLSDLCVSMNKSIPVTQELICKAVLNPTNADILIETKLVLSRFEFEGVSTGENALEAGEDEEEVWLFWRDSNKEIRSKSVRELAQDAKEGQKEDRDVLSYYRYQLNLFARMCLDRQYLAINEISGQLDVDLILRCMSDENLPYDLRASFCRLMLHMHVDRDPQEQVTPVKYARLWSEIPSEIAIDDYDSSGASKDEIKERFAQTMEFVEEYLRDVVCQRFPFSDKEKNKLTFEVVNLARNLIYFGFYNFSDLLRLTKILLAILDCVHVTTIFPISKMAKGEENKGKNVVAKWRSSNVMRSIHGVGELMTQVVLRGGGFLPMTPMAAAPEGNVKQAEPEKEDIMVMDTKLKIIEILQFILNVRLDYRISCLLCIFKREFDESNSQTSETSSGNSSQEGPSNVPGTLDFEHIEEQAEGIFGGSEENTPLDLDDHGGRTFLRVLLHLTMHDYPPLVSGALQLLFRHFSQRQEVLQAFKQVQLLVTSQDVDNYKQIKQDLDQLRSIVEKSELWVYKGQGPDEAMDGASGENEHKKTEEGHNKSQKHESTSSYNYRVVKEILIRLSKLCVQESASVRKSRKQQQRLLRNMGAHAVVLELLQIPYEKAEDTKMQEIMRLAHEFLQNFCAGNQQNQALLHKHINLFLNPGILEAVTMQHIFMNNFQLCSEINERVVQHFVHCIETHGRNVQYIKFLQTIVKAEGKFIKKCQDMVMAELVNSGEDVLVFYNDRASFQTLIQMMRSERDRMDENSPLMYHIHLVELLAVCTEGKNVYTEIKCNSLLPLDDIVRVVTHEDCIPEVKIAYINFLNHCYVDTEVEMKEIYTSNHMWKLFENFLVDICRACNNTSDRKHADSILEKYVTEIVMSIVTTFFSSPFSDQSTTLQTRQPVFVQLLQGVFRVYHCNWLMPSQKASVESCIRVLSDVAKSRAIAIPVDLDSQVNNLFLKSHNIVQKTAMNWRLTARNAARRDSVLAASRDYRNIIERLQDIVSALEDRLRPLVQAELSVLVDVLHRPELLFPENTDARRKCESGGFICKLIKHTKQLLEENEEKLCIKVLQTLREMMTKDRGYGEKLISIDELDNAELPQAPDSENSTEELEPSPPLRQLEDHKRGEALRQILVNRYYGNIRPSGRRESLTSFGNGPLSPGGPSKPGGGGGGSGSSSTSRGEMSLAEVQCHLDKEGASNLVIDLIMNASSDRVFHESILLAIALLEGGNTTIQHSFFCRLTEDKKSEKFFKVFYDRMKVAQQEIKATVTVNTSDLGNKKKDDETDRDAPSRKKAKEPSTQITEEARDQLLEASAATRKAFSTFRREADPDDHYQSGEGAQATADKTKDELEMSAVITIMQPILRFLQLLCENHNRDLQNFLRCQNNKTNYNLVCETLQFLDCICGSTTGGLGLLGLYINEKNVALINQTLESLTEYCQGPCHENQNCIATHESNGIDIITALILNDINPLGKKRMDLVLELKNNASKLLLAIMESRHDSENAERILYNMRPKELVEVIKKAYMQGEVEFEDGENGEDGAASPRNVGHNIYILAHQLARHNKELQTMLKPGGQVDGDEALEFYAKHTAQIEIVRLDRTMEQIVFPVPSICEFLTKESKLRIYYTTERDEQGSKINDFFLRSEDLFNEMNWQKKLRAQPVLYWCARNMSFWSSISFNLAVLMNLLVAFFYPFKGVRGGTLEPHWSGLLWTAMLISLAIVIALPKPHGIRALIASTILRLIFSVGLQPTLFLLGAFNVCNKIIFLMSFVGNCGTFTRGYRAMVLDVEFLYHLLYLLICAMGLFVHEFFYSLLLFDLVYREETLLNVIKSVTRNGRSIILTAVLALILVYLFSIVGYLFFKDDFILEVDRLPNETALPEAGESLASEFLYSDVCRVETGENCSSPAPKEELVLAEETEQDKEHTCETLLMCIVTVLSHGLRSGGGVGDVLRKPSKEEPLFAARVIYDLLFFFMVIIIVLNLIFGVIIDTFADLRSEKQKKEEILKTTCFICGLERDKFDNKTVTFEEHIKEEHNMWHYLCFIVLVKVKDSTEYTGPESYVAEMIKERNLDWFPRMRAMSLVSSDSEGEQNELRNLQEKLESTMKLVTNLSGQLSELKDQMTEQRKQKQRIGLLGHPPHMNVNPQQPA

For `O=C(O)CN(CCOCCOCCN(CC(=O)O)CC(=O)O)CC(=O)O` [EGTA], the “Reversal of Ca-dependent inhibition of InsP3 binding by Ca chelation” value ([1]; EGTA added after Ca) was “fully reversible; also recorded: completely reversed; also recorded: completely reversible”.
In the case of `[Ba+2]` [barium], the “Effect on Ca-dependent inhibition of InsP3 binding” value ([1]; 100 μM free barium, data not shown) is reported as “did not alter”.
For `O=P(O)(S)O[C@@H]1[C@@H](O)[C@H](OP(O)(O)=S)[C@@H](OP(O)(O)=S)[C@H](O)[C@@H]1O` (stereo partly shown) [InsPS3], the “Effect on intracellular Ca” value (intracellular Ca) is given as “sustained elevation of intracellular Ca”.
In the case of `O=P(O)(O)OC1[C@H](O)[C@H](OP(=O)(O)O)C(OP(=O)(O)O)[C@H](OP(=O)(O)O)[C@H]1O` (stereo partly shown) [1,3,4,5-InsP4], the “Specificity of low affinity site for 1,4,5-InsP3 versus 1,3,4,5-InsP4” value [2] is listed as “low level of specificity”.
In the case of `O=P(O)(O)O[C@@H]1[C@H](O)[C@H](O)[C@@H](OP(=O)(O)O)[C@H](OP(=O)(O)O)[C@H]1O` [InsP3, inositol 1,4,5-trisphosphate], the “Intracellular InsP3 needed to induce Ca release” value [3] is given as “at least 9 μM”, the “Effect on intracellular Ca” value (intracellular Ca) is given as “sustained elevation of intracellular Ca” and the “Q10 of temperature-dependent change in InsP3 binding affinity” value ([1]; 0° vs 22°C, cerebellar membranes) is given as 2.3. For the same molecule, the “Difference between medium and low affinity site dissociation constants” value ([1]; 22°C (0.3 vs ∼10 μM)) was 30 ×, the “Difference in dissociation constants between medium and low affinity sites” value ([1]; 37°C (1 vs. 10 μM), predicted) was 10 fold and the Kd ([1]; read-out: Kd for InsP3 binding at high Ca, 22°C, 50 μM free Ca) was 1.78 µM. For the same molecule, the Kd ([1]; read-out: Kd of InsP3 binding, medium affinity site, 22°C) was 0.312 µM, the Kd [4] was 10 µM and the “Effect of high InsP3 on Ca-dependent inhibition of channel activity” value ([5]; 180 μM InsP3, ref Kaftan et al., 1997) was “overcame the Ca-dependent inhibition of channel activity”. For the same molecule, the “Hill coefficient from single channel activity determinations” value ([5]; ref Watras et al., 1991) was 1.0, the “Channel open time constant, fast component” value ([6]; 0.01 μM Ca, 2 μM InsP3) was 1.8 ms and the “Channel open time constant, slow component” value ([6]; 0.01 μM Ca, 2 μM InsP3) was 9.3 ms. For the same molecule, the “Channel open time constant, fast component” value ([6]; 0.1 μM Ca) was 0.6 ms and the “Channel open time constant, slow component” value ([6]; 0.1 μM Ca) was 4.7 ms.
For `[Ca+2]` [Ca, calcium], the “Effect of Ca on maximal number of InsP3 binding sites” value ([1]; 0° and 22°C) was “did not influence the maximal number of binding sites; also recorded: no evidence for an effect”, the “Hill coefficient of Ca-dependent inhibition of InsP3 binding” value ([1]; 0°C) was 1.5 and the “Ca-dependent increase in Kd of InsP3 binding” value ([1]; 0°C, Ca 0.0004 to 10 μM, medium affinity site) was roughly 3.5 fold. For the same molecule, the “Decrease of InsP3 binding by Ca” value ([1]; 0°C, Ca increased from 0 to 100 μM, 10 nM InsP3) was 66%, the “Hill coefficient of Ca-dependent inhibition of InsP3 binding” value ([1]; 22°C) was 2.8 and the “Reduction of InsP3 binding by Ca” value ([1]; 22°C, 170 nM InsP3, Ca 0.1 to 10 μM) was 55%. The “Inhibition of channel activity by Ca” value ([5]; 5 μM Ca, 2 μM InsP3, ref Bezprozvanny et al., 1991) was “near complete inhibition”.
